Source: ChEMBL document CHEMBL1138216, “Design and synthesis of novel derivatives of the muscarinic agonist tetra(ethylene glycol)(3-methoxy-1,2,5-thiadiazol-4-yl) [3-(1-methyl-1,2,5,6-tetrahydropyrid-3-yl)-1,2,5-thiadiazol-4-yl] ether (CDD-0304): effects of structural modifications on the binding and activity at muscarinic receptor …” (J Med Chem, 2006)
Changes are numbered by the printed parent chain. Active and inactive are the calls of the source. The calls are words filed in the database; no cut-off is given here.

Tests used:
[1] = tested on: T1, Muscarinic acetylcholine receptor M1 (Homo sapiens), P11229 [E170K]; test: Agonist activity at human M1 receptor E170K mutant expressed in A9 L cells assessed as stimulation of phosphoinositide hydrolysis relative to carbachol; format: functional, cell-based; conditions: L929
T1 sequence (whole entry): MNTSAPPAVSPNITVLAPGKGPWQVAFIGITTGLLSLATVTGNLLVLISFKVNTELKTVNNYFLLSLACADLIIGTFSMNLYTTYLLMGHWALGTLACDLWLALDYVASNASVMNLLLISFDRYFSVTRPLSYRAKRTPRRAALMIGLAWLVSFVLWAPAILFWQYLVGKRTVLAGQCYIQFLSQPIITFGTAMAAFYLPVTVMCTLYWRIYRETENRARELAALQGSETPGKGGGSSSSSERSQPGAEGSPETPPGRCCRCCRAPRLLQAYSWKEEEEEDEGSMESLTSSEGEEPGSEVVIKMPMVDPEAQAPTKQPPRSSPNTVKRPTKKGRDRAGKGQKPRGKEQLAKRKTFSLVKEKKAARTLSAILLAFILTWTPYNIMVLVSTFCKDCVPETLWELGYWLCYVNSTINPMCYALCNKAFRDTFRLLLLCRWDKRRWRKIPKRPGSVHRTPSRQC
Method in brief: (§1)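 A9 L cells stably expressing the receptor, seeded 24 h, labelled overnight with 10 µCi/mL [3H]inositol in inositol-free DMEM; ligands in HBSS with 10 mM LiCl, 20 mM HEPES, 37 °C, 1 h; formic acid extraction, inositol phosphates counted by SPA beads.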

[2] = biological target: T2, Muscarinic acetylcholine receptor M1/M5 chimeric protein (Homo sapiens, UniProt P08912+P11229); test: Agonist activity at human M1/M5(o2) chimeric receptor expressed in A9 L cells assessed as stimulation of phosphoinositide hydrolysis; format: functional, cell-based, L929
T2 sequence (P11229 whole entry): T1 sequence (whole entry) with K170E
T2 sequence (P08912 whole entry): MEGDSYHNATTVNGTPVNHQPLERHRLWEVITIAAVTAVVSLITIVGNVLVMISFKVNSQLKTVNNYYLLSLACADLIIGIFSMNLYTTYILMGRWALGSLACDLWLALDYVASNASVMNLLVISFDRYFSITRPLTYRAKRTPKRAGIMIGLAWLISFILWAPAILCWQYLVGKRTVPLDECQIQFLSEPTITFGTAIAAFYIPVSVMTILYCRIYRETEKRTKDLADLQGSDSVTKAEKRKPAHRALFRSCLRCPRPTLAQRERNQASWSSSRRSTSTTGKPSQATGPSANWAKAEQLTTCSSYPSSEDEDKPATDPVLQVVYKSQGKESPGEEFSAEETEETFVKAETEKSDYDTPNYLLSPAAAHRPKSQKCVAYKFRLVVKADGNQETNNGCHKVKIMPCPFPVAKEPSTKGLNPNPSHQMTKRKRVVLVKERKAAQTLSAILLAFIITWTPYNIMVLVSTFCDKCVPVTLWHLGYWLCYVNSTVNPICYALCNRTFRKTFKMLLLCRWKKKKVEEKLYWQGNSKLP

[3] = biological target: T2, Muscarinic acetylcholine receptor M1/M5 chimeric protein; test: Inhibition of [3H](R)-QNB binding to human M1/M5(o3) chimeric receptor expressed in A9 L cells; format: cell-based, A9L
[4] = biological target: T3, Muscarinic acetylcholine receptor M1/M5 chimeric protein (Homo sapiens) (UniProt P11229+P08912); test: Agonist activity at human M1/M5(o2o3) chimeric receptor expressed in A9 L cells assessed as stimulation of phosphoinositide hydrolysis relative to carbachol; format: functional, cell-based; conditions: L929; method in brief: as §1
[5] = biological target: T4, Muscarinic acetylcholine receptor M1 (Homo sapiens) (UniProt P11229); test: Agonist activity at human M1 receptor expressed in A9 L cells assessed as stimulation of phosphoinositide hydrolysis relative to carbachol; format: functional, cell-based; conditions: L929; method in brief: as §1
T4 sequence (whole entry): T1 sequence (whole entry) with K170E

[6] = biological target: Muscarinic acetylcholine receptor M1 (Homo sapiens, UniProt P11229, Q185E); format: functional, cell-based, L929
[7] = biological target: T3, Muscarinic acetylcholine receptor M1/M5 chimeric protein (Homo sapiens); test: Agonist activity at human M1/M5(o2) chimeric receptor expressed in A9 L cells assessed as stimulation of phosphoinositide hydrolysis relative to carbachol; format: functional, cell-based; conditions: L929; method in brief: as §1
[8] = tested on: T5, Muscarinic acetylcholine receptor M1 (Homo sapiens), P11229 [Q185E]; test: Agonist activity at human M1 receptor Q185E mutant expressed in A9 L cells assessed as stimulation of phosphoinositide hydrolysis relative to carbachol; format: functional, cell-based; conditions: L929; method in brief: as §1
T5 sequence (whole entry): T1 sequence (whole entry) with K170E, Q185E

[9] = biological target: T2, Muscarinic acetylcholine receptor M1/M5 chimeric protein; test: Inhibition of [3H](R)-QNB binding to human M1/M5(o2o3) chimeric receptor expressed in A9 L cells; format: cell-based, A9L
[10] = biological target: Muscarinic acetylcholine receptor M1 (Homo sapiens, UniProt P11229, E170K); format: functional, cell-based, L929
[11] = biological target: T2, Muscarinic acetylcholine receptor M1/M5 chimeric protein; test: Agonist activity at human M1/M5(o3) chimeric receptor expressed in A9 L cells assessed as stimulation of phosphoinositide hydrolysis; format: functional, cell-based, L929
[12] = biological target: T6, Muscarinic acetylcholine receptor M5 (Homo sapiens) (UniProt P08912); test: Agonist activity at human M5 receptor expressed in A9 L cells assessed as stimulation of phosphoinositide hydrolysis relative to carbachol; format: functional, cell-based; conditions: L929; method in brief: as §1
T6 sequence (whole entry): T2 sequence (P08912 whole entry)

[13] = biological target: T2, Muscarinic acetylcholine receptor M1/M5 chimeric protein; test: Inhibition of [3H](R)-QNB binding to human M1/M5(o2) chimeric receptor expressed in A9 L cells; format: cell-based, A9L
[14] = biological target: T3, Muscarinic acetylcholine receptor M1/M5 chimeric protein (Homo sapiens); test: Agonist activity at human M1/M5(o3) chimeric receptor expressed in A9 L cells assessed as stimulation of phosphoinositide hydrolysis relative to carbachol; format: functional, cell-based; conditions: L929; method in brief: as §1
[15] = biological target: Muscarinic acetylcholine receptor M1 (Homo sapiens, UniProt P11229, T192A); test: Inhibition of [3H](R)-QNB binding to human M1 receptor Thr192Ala mutant expressed in A9 L cells; format: cell-based, A9L
Sequence of Muscarinic acetylcholine receptor M1 (Homo sapiens, UniProt P11229, T192A) (P11229 whole entry T192A): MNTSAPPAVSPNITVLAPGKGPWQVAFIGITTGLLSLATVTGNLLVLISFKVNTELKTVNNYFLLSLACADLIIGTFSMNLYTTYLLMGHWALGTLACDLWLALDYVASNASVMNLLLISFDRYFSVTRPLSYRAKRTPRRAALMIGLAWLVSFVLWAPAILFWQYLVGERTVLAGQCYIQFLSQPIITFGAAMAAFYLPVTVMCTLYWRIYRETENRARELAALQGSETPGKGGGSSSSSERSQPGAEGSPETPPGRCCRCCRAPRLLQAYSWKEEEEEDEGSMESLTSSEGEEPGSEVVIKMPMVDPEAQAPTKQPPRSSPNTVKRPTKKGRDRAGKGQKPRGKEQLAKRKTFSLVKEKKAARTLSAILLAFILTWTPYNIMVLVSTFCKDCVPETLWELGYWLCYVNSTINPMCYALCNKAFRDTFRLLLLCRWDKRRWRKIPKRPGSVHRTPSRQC

T3 sequence (P11229 whole entry, looked up, change not shown, one chain of several): as the sequence (P11229 whole entry T192A) above, with A192T counted along it
Sequence of Muscarinic acetylcholine receptor M1 (Homo sapiens, UniProt P11229, Q185E) (P11229 whole entry Q185E): as the sequence (P11229 whole entry T192A) above, with Q185E, A192T counted along it

CN1CCC=C(c2nsnc2OCCOCCOCCOCCOc2nsnc2C2=CCCN(C)C2)C1
Smax [1]: 66%
EC50 [2]: 79.4 nM
Ki [3]: 20 nM
Smax [4]: 2%
Smax [5]: 69%
EC50 [6]: 50.1 nM
Smax [7]: 34%
Smax [8]: 50%
Ki [9]: 100 nM
EC50 [10]: 10 nM
EC50 [11]: 631 nM
Activity [12]: inactive
Ki [13]: 39.8 nM
Smax [14]: 23%
Ki [15]: 100 nM
